# CXCR6 inh = CXCR6 receptor inhibitors, primary screen, cell-based, beta-arrestin, luminescence, CHO-K1 PathHunter, 1536-well | C-X-C chemokine receptor type 6 (Homo sapiens), O00574 | inhibition, % at 20 µM | 0.36% of 360,000 active; in the data active = inhibition above about 34%, passing the limit was not always enough;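 also: antagonist mode with CXCL16 agonist at 10 nM final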
# APOBEC3G inh = APOBEC3G DNA deaminase inhibitors, primary screen, biochemical, fluorescence, single-stranded DNA substrate, uHTS. recombinant A3G, ssDNA deamination FAM/TAMRA fluorescence. inhibition, % at 20 µM. 0.28% of 330,000 active;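 active = inhibition of at least 40% at 20 µM, with no more than 30% in the related APOBEC3A deaminase screen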
# A3A deaminase = APOBEC3A ssDNA deaminase inhibitors, primary screen, selectivity assay for APOBEC3G inhibitor project, biochemical, FAM/TAMRA oligo cleavage fluorescence. recombinant A3A, FAM/TAMRA ssDNA deamination fluorescence. 0.41% of 330,000 active. inhibition, % at 20 µM;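 active = at least 40% inhibition at 20 µM here, with at most 30% in a related deaminase screen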
# Target sequence (P31941 whole entry, looked up): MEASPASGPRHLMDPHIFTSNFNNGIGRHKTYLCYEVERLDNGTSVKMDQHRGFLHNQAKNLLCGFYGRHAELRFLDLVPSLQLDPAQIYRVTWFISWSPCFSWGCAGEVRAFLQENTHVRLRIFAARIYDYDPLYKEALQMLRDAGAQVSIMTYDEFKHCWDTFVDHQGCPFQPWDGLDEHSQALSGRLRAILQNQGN
# CCR6 antag = CCR6 receptor antagonists, primary screen, cell-based, CHO-K1, luminescence, beta-arrestin, uHTS; 0.49% of 340,000 active; CHO-K1 CCR6 PathHunter beta-arrestin, CCL20-stimulated; AID 493098, 2011; C-C chemokine receptor type 6 (Homo sapiens), P51684; inhibition, % at 20 µM;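 active = compounds whose inhibition of the agonist-driven luminescence signal at 20 µM reaches about 50%, limit read from the data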;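 also: cells stimulated with CCL20 at 14 nM final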
# APJ ag = agonists of human apelin receptor APJ, primary screen, CHO-K1 cells, PathHunter beta-arrestin, luminescence | activation, % at 20 µM | 0% DMSO wells, 100% apelin | P35414 | 0.11% of 330,000 active;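 active = activation more than six SD over the plate average, tested at 20 µM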
# Target sequence (P35414 whole entry, looked up): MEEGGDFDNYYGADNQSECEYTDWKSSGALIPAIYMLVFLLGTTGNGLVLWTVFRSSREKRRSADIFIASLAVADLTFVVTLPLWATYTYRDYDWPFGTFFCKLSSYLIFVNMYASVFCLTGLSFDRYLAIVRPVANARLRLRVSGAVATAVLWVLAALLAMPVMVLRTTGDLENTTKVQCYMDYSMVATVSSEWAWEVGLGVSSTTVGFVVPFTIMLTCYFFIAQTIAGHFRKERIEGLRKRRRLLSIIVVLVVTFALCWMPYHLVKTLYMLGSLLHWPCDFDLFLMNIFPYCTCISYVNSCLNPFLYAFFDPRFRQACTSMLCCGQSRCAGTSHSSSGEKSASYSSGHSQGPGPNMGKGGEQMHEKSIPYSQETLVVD
#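 Test system – PathHunter CHO-K1 APJ (AGTRL-1) beta-arrestin reporter cells · Input – 1000 cells/well · Compound – single test compound dose, 20 µM final, 1% DMSO · Times – compound stimulation 90 min at 25 °C, detection 60 min · Technique – beta-gal luminescence · Read-out basis – APJ–arrestin association signal · Control set – negative DMSO alone, positive Apelin-13 at 10 nM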
# APJ antagonist = antagonists of human apelin receptor APJ, primary screen, CHO-K1 cells, beta-arrestin complementation, luminescence. inhibition, % at 20 µM. P35414. 0.32% of 330,000 active. AID 2521, 2010;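 active = inhibition above about 40% at 20 µM, limit read from the data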;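 also: cells challenged with 10 nM apelin-13 agonist together with compound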
# APOBEC3A confirm = APOBEC3A deaminase inhibitors, retest, confirmation, selectivity assay for APOBEC3G inhibitor project, biochemical, single concentration, fluorescence readout. 63% of 1,400 active. inhibition, % at 20 µM. recombinant A3A, ssDNA deaminase UDG fluorescence assay. shares compounds with A3A deaminase;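 active = inhibition reaching a set limit, 80% of the first screen's cutoff, at 20 µM in any replicate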
# UDG A3A counter = E. coli UDG inhibitors, confirmation, counter-screen for APOBEC3A inhibitor project, biochemical, single concentration, fluorescence, FAM/TAMRA oligo; inhibition, % at 20 µM; 1,000 tested, under 10 active; AID 504714, 2011; shares compounds with A3A deaminase; UDG counterscreen, FAM/TAMRA uracil oligo fluorescence; call rule not given here
# A number is an active result; i = inactive; nt = no result shown. Hits are enriched below; roughly 1.4% of the tested compounds scored in any of these assays.
SMILES,CXCR6 inh,APOBEC3G inh,A3A deaminase,CCR6 antag,APJ ag,APJ antagonist,APOBEC3A confirm,UDG A3A counter
Cc1cccc(CN2CCN([C@H]3CS(=O)(=O)N[C@@H]3COCc3ccccc3)CC2)c1,i,nt,nt,nt,nt,nt,nt,nt
CCCCn1c2c(c(=N)c3c1CCC3)CCC2,i,i,63,i,i,i,78,i
Cc1cc(C)c(S(=O)(=O)Nc2ccnc(-c3cccnc3)n2)c(C)c1,i,i,i,i,i,i,nt,nt
CC(=O)Nc1nnc(SCc2ccc(C(=O)Nc3ccccc3F)cc2)s1,i,i,48,i,i,i,53,i
CN(C(=O)C=Cc1ccco1)c1ccccc1,i,nt,nt,i,nt,nt,nt,nt
C=CCC1(CC=C)CCCN1C(=O)c1cc(COc2cncc(Cl)c2)on1,i,i,53,nt,i,i,i,i
COc1ccc(/C=C2\C(=O)ON=C2c2ccccc2)cc1,i,i,i,i,i,i,nt,nt
O=C(CNC(=O)OCc1ccccc1)Nc1ccc(F)cc1,i,i,67.3,i,i,i,70.3,i
COc1ccc(-c2nnc(NC(=O)Cc3ccccc3)o2)cc1,i,i,i,i,i,i,nt,nt
O=C(c1ccc(=O)oc1)N1CCOCC1,i,i,95,i,i,i,84,nt
O=C(Nc1cccc2ncccc12)c1ccc(F)cc1,i,i,i,i,i,i,nt,nt
Cc1nn(C(C)C(=O)Nc2ccc(Cl)cn2)c(C)c1[N+](=O)[O-] (stereo unspecified),i,i,52.0,i,i,i,i,i
O=S(=O)(Cc1ccccc1)NCC1CCCN(Cc2ccc3nonc3c2)C1 (stereo unspecified),i,i,i,i,i,i,nt,nt
CCN(CC)S(=O)(=O)c1cccc(C(=O)Nc2ccc(S(=O)(=O)NC3=NCCCCC3)cc2)c1,i,i,55,i,i,i,i,nt
COc1ccccc1NC(=O)COC(=O)c1cc2c(s1)CCC2,i,i,55.9,i,i,i,46.5,i
CCOC(=O)CNC(=O)c1ccccc1Br,i,i,i,i,i,i,nt,nt
O=c1c2ccccc2sn1-c1ccccc1F,i,nt,nt,nt,nt,nt,nt,nt
O=C(O)C(Cc1ccccc1)N=C(NS(=O)(=O)c1ccccc1)c1ccccc1 (stereo unspecified),i,i,i,i,i,i,nt,nt
COC(=O)/C=C1/S/C(=N/NC(=O)c2ccccc2C)NC1=O,i,i,53,i,i,i,i,i
Cc1ccc(C(=O)O)cc1-c1ccc(C=C2C(=O)c3ccccc3C2=O)o1,i,i,44,i,i,i,35,i
COc1cc(C#N)c(NS(=O)(=O)c2ccc3[nH]c(=O)sc3c2)cc1OC,i,i,i,i,i,i,nt,nt
CC1Oc2ccccc2N(CC(=O)NC2CCCCC2)C1=O (stereo unspecified),i,i,i,i,i,i,nt,nt
CCO[C@@H]1OC(C(=O)NCc2ccccc2)=C[C@H](c2ccc(Br)cc2)[C@H]1CCCO,i,i,i,i,i,i,nt,nt
Cc1ccc(NC(=O)CN2C(=O)S/C(=C/c3ccc(-c4cc(C(=O)O)ccc4C)o3)C2=O)cc1C,i,i,63,i,i,i,43,i
COc1ccc2oc(C(=O)OCc3nnc(-c4ccccc4)o3)c(C)c2c1,i,i,i,i,i,i,nt,nt
SMILES,CXCR6 inh,APOBEC3G inh,A3A deaminase,CCR6 antag,APJ ag,APJ antagonist,APOBEC3A confirm,UDG A3A counter
C[C@@H]1CN([C@H](C)CO)C(=O)c2cc(C#C[C@@H](C)O)cnc2O[C@H]1CN(C)C(=O)c1ccc(F)cc1,i,nt,nt,nt,nt,nt,nt,nt
COCCN1C[C@@H](CO)O[C@@H](n2cnc3c(NC4CCC4)ncnc32)C1,i,nt,nt,nt,nt,nt,nt,nt
CCOC(=O)c1c(NC(C)=O)sc2c1CCN(Cc1ccccc1)C2,i,i,i,i,i,i,nt,nt
CCCC[n+]1c(C)sc2cc(OC)ccc21,i,i,65,i,i,i,66,i
O=C(Nc1ccccc1)c1ccc(CSc2ncccn2)cc1,i,i,43,i,i,i,i,nt
CCn1c(SCC(=O)N2CCCC2)nnc1-c1ccc(N)cc1,i,i,43.6,i,i,i,64.7,i
CC(C)(C)c1cc(CCC(=O)NNC(=O)c2ccco2)cc(C(C)(C)C)c1O,i,i,i,i,i,i,nt,nt
CC1(C)CC(=O)C(C(=O)C2CCN(S(=O)(=O)c3ccccc3)CC2)C(=O)C1,i,i,47.0,i,i,i,i,i
COc1cc(/C=N/NC(=O)c2nnn(-c3nonc3N)c2C(C)C)ccc1OCc1ccc(F)cc1,i,i,i,i,i,i,nt,nt
C#Cc1cccc(NC(=O)c2ccc(Cl)cc2Cl)c1,i,i,i,i,i,i,nt,nt
O=C(NC1CC(=O)N(c2ccccc2)C1)N1CCN(C(=O)c2ccco2)CC1 (stereo unspecified),i,i,i,i,i,i,nt,nt
COc1ccc(NC(=O)n2ncc3cc(Cl)ccc32)cc1OC,i,i,i,i,i,i,nt,nt
CC(=O)Nc1nc2c(ccc3ccccc32)s1,i,i,49,i,i,i,i,nt
C[C@@H]1[C@@H](Sc2ccccc2)CC(=O)O[C@@H]1c1ccc(-c2ccccc2)cc1,i,i,i,i,i,i,nt,nt
C[n+]1ccccc1C1CCCC/C1=N\NC(N)=S (stereo unspecified),i,i,84,i,i,i,55,i
COC(=O)c1ccc(NC(=O)CN2CCN(S(=O)(=O)c3ccc(Br)cc3)CC2)cc1,i,i,i,i,i,i,nt,nt
CCN(CC)CCCn1c2c(c(SCC(=O)Nc3ccc(F)c(F)c3)nc1=O)CCC2,i,i,i,i,i,i,nt,nt

# Compound activity: PubChem, Sanford-Burnham Center for Chemical Genomics
